This is an account of results in ChEMBL document CHEMBL3286272, “Synthesis, biological, and biophysical studies of DAG-indololactones designed as selective activators of RasGRP” (Bioorg Med Chem, 2014).

Assay [1] addresses Protein kinase C delta type (Homo sapiens) (UniProt Q05655). The assay is described as follows: Binding affinity to recombinant human GFP-tagged PKC-delta expressed in human LNCAP cells assessed as induction of protein translocation from plasma membrane to internal membrane at 10000 nM after 2 to 10 mins by confocal microscopic analysis. It counts as cell-based. In a few lines:
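LNCaP cells were transiently transfected with human GFP-PKCδ or GFP-RasGRP3 and imaged 24 h later by live confocal microscopy (488 nm excitation) every 30 s for 30 min after 10 μM ligand. Distribution was assessed from representative images. n = 3–6.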

For assay [2], the system named is Lipid bilayer. Kind of assay: Binding affinity to […] embedded 9:1 DMPC/DMPG giant vesicle at 2.42 to 6.05 uM by fluorescence anisotropy method. Put shortly: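 Giant vesicles (DMPC/DMPG 9:1, rapid evaporation, 0.1 M sucrose, 0.1 M KCl, 2 mM Tris pH 7.4) were loaded with DPH-TMA at 1.25 μM final for 30 min at room temperature. Compound from DMSO stock was added at 2.42 and 6.05 μM final. Anisotropy was read at 430 nm with 355 nm excitation.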
Background: In fluorescence polarisation assays a small probe gives low polarisation when free and higher when bound to something large.

The species named for assay [3] is Homo sapiens. Kind of assay: Selectivity ratio of Ki for recombinant human PKC-alpha to Ki for recombinant RasGRP1 C1 domain (unknown origin).
Assay [4] is filed under the species Homo sapiens. The assay is described as follows: Selectivity ratio of Ki for recombinant human PKC-epsilon to Ki for recombinant RasGRP1 C1 domain (unknown origin).
Assay [5] can be described thus: Binding affinity to 9:1 DMPG/DMPC giant vesicle at 6.05 uM by fluorescence emission spectra analysis. Conditions: in the assay text read “9:1 DMPC/DMPG” for “9:1 DMPG/DMPC”. Put shortly:
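Intrinsic 1-methylindole emission of 6.05 μM compound in Tris/sucrose/KCl buffer pH 7.4 was recorded at 27°C while titrating with DMPC/DMPG giant vesicles (5–30 μL), with excitation at each compound's own wavelength. Vesicle light scattering was under 5% of the signal.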

For assay [6], the species on record is Homo sapiens. Kind of assay: Selectivity ratio of Ki for recombinant human PKC-alpha to Ki for recombinant human GFP-tagged RasGRP3.
Assay [7] deals with Lipid bilayer. Kind of assay: Binding affinity to NBD-PE embedded 9:1 DMPC/DMPG giant vesicle at 6.05 uM by FRET analysis. In a few lines: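 Giant vesicles containing NBD-PE (100:1 phospholipid:fluorophore) were mixed with 6.05 μM compound from DMSO stock in Tris/sucrose/KCl buffer pH 7.4. NBD-PE emission was recorded after excitation at 330–370 nm, the indole excitation range. Triton addition served as the disruption control.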

Assay [8] addresses T1, Protein kinase C epsilon type (Homo sapiens) (UniProt Q02156).
T1 sequence (whole entry): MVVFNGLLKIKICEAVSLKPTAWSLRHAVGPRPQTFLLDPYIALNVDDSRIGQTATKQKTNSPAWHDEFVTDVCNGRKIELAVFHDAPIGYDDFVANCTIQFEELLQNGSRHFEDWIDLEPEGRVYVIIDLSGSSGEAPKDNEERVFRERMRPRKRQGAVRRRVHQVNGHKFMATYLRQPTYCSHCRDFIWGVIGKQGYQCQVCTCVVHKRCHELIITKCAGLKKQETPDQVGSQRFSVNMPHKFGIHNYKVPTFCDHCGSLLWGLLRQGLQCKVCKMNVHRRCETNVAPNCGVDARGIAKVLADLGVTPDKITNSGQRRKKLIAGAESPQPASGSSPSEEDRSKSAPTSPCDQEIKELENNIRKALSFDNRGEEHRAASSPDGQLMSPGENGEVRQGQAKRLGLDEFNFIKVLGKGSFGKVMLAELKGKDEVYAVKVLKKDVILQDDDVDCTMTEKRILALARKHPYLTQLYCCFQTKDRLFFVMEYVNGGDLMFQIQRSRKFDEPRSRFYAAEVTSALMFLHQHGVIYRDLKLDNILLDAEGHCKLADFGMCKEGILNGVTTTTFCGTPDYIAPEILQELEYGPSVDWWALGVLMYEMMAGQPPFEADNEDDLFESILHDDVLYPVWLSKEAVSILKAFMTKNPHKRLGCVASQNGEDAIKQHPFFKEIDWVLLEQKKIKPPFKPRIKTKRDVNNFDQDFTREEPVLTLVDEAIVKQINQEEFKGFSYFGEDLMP
Kind of assay: Binding affinity to recombinant human YFP-tagged PKC-epsilon expressed in human LNCAP cells assessed as induction of protein translocation from plasma membrane to internal membrane at 10000 nM after 2 to 10 mins by confocal microscopic analysis. In kind it is cell-based. In a few lines:
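LNCaP cells were transiently transfected with human YFP-PKCε and imaged live by confocal microscopy 24 h later every 30 s for 30 min after 10 μM ligand. Membrane/cytoplasm intensity ratio from 4 μm2 regions was normalized to time 0. n = 3–6.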

Assay [9] addresses Protein kinase C alpha type (Homo sapiens, UniProt P17252). The assay is described as follows: Binding affinity to recombinant human GFP-tagged PKC-alpha expressed in CHOK1 cells assessed as induction of protein translocation from plasma membrane to internal membrane at 10000 nM after 5 to 15 mins by confocal microscopic analysis. Conditions: CHO-K1. It counts as cell-based. Put shortly: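 CHO-K1 cells were transiently transfected with human GFP-PKCα and imaged live by confocal microscopy 24 h later (488 nm excitation, 500–530 nm emission) every 30 s for 30 min after 10 μM ligand. Membrane/cytoplasm intensity ratio from 4 μm2 regions was normalized to time 0. n = 3–6.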

In assay [10] the target is Protein kinase C delta type (Homo sapiens) (UniProt Q05655). Kind of assay: Activation of PKC-delta in HEK293 cells assessed as protein phosphorylation at S299 at 0.1 to 30 uM after 30 mins by Western blot analysis. In kind it is cell-based.
Chain of Protein kinase C delta type (Homo sapiens) (Q05655 whole entry, looked up): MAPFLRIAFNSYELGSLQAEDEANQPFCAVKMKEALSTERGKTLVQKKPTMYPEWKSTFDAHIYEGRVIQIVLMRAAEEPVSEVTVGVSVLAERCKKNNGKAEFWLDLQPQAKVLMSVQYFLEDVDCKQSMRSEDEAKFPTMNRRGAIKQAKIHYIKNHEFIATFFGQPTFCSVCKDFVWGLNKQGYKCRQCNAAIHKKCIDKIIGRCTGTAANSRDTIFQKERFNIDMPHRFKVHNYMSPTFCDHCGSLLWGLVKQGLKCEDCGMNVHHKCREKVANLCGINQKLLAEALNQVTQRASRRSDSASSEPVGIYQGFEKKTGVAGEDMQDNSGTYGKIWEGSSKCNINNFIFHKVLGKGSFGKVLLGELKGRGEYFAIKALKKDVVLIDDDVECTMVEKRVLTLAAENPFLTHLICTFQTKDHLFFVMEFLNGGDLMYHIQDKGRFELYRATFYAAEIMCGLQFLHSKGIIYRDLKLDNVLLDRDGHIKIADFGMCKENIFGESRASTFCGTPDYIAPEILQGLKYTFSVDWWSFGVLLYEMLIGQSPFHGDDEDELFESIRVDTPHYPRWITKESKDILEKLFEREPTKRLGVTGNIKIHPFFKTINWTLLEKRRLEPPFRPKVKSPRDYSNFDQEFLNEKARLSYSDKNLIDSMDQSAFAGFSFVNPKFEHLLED
For assay [11], the target named is T2, Ras guanyl-releasing protein 3 (Homo sapiens) (UniProt Q8IV61).
T2 sequence (whole entry): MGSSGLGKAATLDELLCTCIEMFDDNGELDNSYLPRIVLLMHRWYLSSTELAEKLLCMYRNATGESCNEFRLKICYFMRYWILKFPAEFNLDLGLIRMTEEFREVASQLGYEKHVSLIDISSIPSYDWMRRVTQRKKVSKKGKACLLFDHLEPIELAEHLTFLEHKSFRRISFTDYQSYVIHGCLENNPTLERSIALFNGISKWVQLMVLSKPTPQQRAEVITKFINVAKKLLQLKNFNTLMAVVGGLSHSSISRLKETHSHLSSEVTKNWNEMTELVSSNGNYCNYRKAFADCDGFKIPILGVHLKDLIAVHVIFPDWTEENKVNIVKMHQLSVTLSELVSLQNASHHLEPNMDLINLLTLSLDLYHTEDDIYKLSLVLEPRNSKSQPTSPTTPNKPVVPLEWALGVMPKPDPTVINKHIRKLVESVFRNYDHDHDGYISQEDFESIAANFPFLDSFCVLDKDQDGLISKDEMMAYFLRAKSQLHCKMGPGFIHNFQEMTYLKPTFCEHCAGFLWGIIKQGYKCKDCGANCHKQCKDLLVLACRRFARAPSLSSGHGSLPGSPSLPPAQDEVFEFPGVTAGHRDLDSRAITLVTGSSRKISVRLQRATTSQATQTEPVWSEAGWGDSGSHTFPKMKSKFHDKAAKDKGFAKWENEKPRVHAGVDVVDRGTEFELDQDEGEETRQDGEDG
The assay is described as follows: Activation of RasGRP3 (unknown origin) overexpressed in HEK293 cells assessed as ERK1/2 phosphorylation at 0.1 to 30 uM after 30 mins by Western blot analysis. It counts as cell-based. For orientation: In western blotting, separated proteins are transferred to a membrane and probed.

Calls of active or inactive are those of the source. The calls are words filed in the database; no cut-off is given here.

With `CCCC(CCC)C(=O)OCC1(CO)C/C(=C\c2cn(C)c3ccccc23)C(=O)O1` (stereo not drawn), the result (in [1]; with Lipid bilayer [2]; in assay [8]; in assay [9]; in [10]) was Active. In addition, the Ratio Ki in the assay listed under Homo sapiens [3] came out at 65; in the assay filed under Homo sapiens [4], 84; in the assay listed under Homo sapiens [6], 49. Further, the outcome (in assay [5]; in the assay with Lipid bilayer [7]) was inactive.

With `CCCC(CCC)C(=O)OCC1(CO)C/C(=C\c2cccc3ccn(C)c23)C(=O)O1` (stereo not drawn), the result (in [1]; with Lipid bilayer [2]; in [11]; in the assay with Lipid bilayer [7]; in assay [8]; in [9]) was Active. Further, the outcome in [10] was Active. The Ratio Ki worked out at 19 in the assay filed under Homo sapiens [3], 17 in the assay filed under Homo sapiens [4] and 10 in the assay filed under Homo sapiens [6]. The outcome in assay [5] was inactive.

Consider `CCCC(CCC)C(=O)OCC1(CO)C/C(=C\c2ccc3c(ccn3C)c2)C(=O)O1` (stereo not drawn), for which the result (in assay [1]; in assay [11]; in the assay with Lipid bilayer [7]; in [8]; in assay [9]; in assay [10]) was Active. Moreover, the result (in the assay with Lipid bilayer [2]; in [5]) was inactive. For the same compound, the Ratio Ki in the assay listed under Homo sapiens [3] was determined as 24; in the assay listed under Homo sapiens [4], 5.3; in the assay listed under Homo sapiens [6], 24.

As to `CCCC(CCC)C(=O)OCC1(CO)C/C(=C\c2cccc3c2ccn3C)C(=O)O1` (stereo not drawn), the outcome in assay [1], in [11], in assay [5], in assay [8], in assay [9] and in assay [10] was Active. Besides, the result in the assay on Lipid bilayer [2] was inactive. Besides, the Ratio Ki was found to be 10 in the assay listed under Homo sapiens [3], 9.4 in the assay filed under Homo sapiens [4] and 11 in the assay listed under Homo sapiens [6].

Take `CCCC(CCC)C(=O)OCC1(CO)C/C(=C\c2ccc3ccn(C)c3c2)C(=O)O1` (stereo not drawn): the outcome (in [1]; with Lipid bilayer [2]; in assay [11]; in [5]; in the assay on Lipid bilayer [7]; in [8]) was Active. For the same compound, the result in assay [9] and in assay [10] was Active. Besides, the Ratio Ki in the assay listed under Homo sapiens [3] worked out at 9; in the assay listed under Homo sapiens [4] it was 9.3; in the assay listed under Homo sapiens [6] it was 6.
